# Most compounds without a hit are left out; they make up all but 2.3% or so of the library.
# SUMO1 PPI mod: modulators of SUMO1 protein-protein interactions, primary screen, biochemical, uHTS; 0.33% of 360,000 active; inhibition, % at 20 µM; SUMO1 binding to a labelled peptide, TR-FRET, 1 h; AID 602429, 2012; Small ubiquitin-related modifier 1 (Homo sapiens), P63165; in the data active = inhibition above about 37%
# Target sequence (P63165 whole entry, looked up): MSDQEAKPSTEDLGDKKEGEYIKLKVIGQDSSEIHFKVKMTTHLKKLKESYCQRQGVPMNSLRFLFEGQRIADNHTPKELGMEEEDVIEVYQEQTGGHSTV
# CSN inh: inhibitors of CSN-mediated cullin deneddylation, primary screen, biochemical, fluorescence polarization, uHTS | COP9 signalosome complex subunit 5 (Homo sapiens), Q92905 | Purified CSN, SCF-Nedd8-OG deneddylation | inhibition, % at 12.5 µM | 0.38% of 360,000 active | AID 651999, 2013;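 active = pattern-corrected inhibition above about 35%, with an unprinted fluorescence ratio check between 0.5 and 1.5, limit read from the data, passing the limit was not always enough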;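 note: 0% = enzyme with substrate and 100% = substrate without enzyme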
#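 test system = HEK293T-derived human Csn5 enzyme | amount = 0.24 nM Csn5 enzyme, final concentration | medium = Tris/NaCl/DTT buffer, pH 7.5 | schedule = 90 min reaction at room temperature | signal = FP | evaluation = inhibition of Csn5 cleavage, % | compound dosing = single dose of 12.5 µM compound with 0.25% DMSO | probe or stimulus = 10 nM SCFSkp2-Nedd8OG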
# DNMT1 block: human DNMT1 methyltransferase inhibitors, primary screen, biochemical, molecular beacon, fluorescence, HinP1I cleavage, uHTS; DNA (cytosine-5)-methyltransferase 1 (Homo sapiens), P26358; inhibition (reported as % activation of signal), % at 10 µM; 0.83% of 360,000 active; in the data active = inhibition above about 50%
# SKN-1 block: suppressors of acrylamide-induced Pgst-4::GFP reporter in worms, primary screen, SKN-1 inhibitor project, whole organism, uHTS, GFP/RFP fluorescence ratio, strain VP596; C. elegans VP596 Pgst-4::GFP/RFP ratio, 24 h; inhibition, % at 21.8 µM; 0.49% of 360,000 active; AID 624304, 2012;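 active = interference check ratio from 0.5 to 1.5 plus GFP to RFP signal ratio inhibition reaching or exceeding a fixed threshold, cut at about 30% in these data, passing the limit was not always enough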
# MT1-MMP act inh: blockers of MT1-MMP proenzyme processing, primary screen, HT1080 RFP-PRO-GFP cells, GFP/RFP fluorescence; 0.061% of 360,000 active; Matrix metalloproteinase-14 (Homo sapiens), P50281; GFP/RFP ratio fluorescence, overnight; percent of plate control window, DMSO zero; GFP/RFP ratio change, % at 20 µM;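 active = GFP/RFP ratio change of at least 30% with cell ATP level not reduced by more than half and red fluorescence within 50% of control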
#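 Assay system: RFP-PRO-GFP reporter HT1080 cells; read-out basis: GFP/RFP fluorescence ratio; benchmarks: DMSO wells and RFP-L50D-GFP cells; doses: 20 µM single dose, 1% DMSO; schedule: overnight cell settling, then overnight compound exposure, 37 °C, 5% CO2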
# Rpn11 block: Rpn11 (PSMD14) deubiquitinase inhibitors, primary screen, biochemical, fluorescence polarization, uHTS; inhibition, % at 20 µM; 0.59% of 360,000 active; 26S proteasome non-ATPase regulatory subunit 14 (Homo sapiens), O00487; human 26S proteasome, Ub4-pepOG fluorescence polarization; 20S core pre-blocked with epoxomicin;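 active = inhibition at 20 µM, scaled to each plate's controls, above about 33%, limit read from the data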
# Target sequence (O00487 whole entry, looked up): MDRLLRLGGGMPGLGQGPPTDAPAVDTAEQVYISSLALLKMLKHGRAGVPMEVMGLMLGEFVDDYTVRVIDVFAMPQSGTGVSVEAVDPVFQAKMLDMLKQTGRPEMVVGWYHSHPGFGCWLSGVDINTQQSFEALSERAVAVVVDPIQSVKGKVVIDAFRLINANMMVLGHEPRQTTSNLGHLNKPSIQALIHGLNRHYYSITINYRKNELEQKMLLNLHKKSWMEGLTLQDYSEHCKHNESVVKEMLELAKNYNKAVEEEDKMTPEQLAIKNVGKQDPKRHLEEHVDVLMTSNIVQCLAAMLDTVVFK
# * = called active by the depositor; · = no result shown.
SMILES,SUMO1 PPI mod,CSN inh,DNMT1 block,SKN-1 block,MT1-MMP act inh,Rpn11 block
O=C(c1cccc(Cl)c1)N(Cc1cccs1)C1CCS(=O)(=O)C1 (stereo unspecified),3,-1,-1,36*,2,-8
O=C(CSc1ccc(-c2ccncc2)nn1)c1ccc(Cl)cc1,51*,9,8,-15,-3,4
CCCC(=O)N1CCC1(C)C(=O)NS(=O)(=O)c1cc2c(cc1C)CCCS2(=O)=O (stereo unspecified),2,2,3,8,-1,1
O=C(O)c1cnc2ccccc2n1,-13,-1,0,37*,-4,3
Nc1cc2c(cc1Cl)-c1ccccc1C2,0,0,-7,49*,-5,-3
Cc1cccnc1C1=NOC(Cc2ccccc2)C(=O)N1Cc1ccc2c(c1)OCO2 (stereo unspecified),10,3,-7,1,-2,4
COc1ccc(C(=O)N2CCN(C)C(C)C2)cc1OC1CCN(C(C)=O)CC1 (stereo unspecified),3,-2,0,5,0,0
Cc1cc2c(cc1C)-n1nnnc1C(N(C)Cc1ccccc1)C(=O)N2 (stereo unspecified),4,0,·,-7,-9,·
CC(=O)Oc1cccc2c1C(=O)c1c(OC(C)=O)cc(C(=O)O)cc1C2=O,-17,-14,-19,-17,1,-29
CCN1CCN(c2nc3sc4c(c3c3ncnn23)CC(C)CC4)CC1 (stereo unspecified),4,-1,3,65*,-4,-5
CN1CCc2nc3sc(C(=O)C45CC6CC(CC(C6)C4)C5)c(N)c3cc2C1,6,-10,78*,-13,-19,33
O=C1C=C(NCCc2cc(Br)c(O)c(Br)c2)C(=O)c2ncccc21,41*,12,92*,20,-9,-29
Cc1ccc(NC(=O)c2ccc(F)cc2F)cc1,4,1,8,41*,-2,1
O=C(Nc1ccc(S(=O)(=O)N2CCOCC2)cc1)c1ccc([N+](=O)[O-])cc1Cl,-30,-1,-1,13,-4,1
c1ccc(-c2csc(-c3ccncc3)n2)cc1,-14,-1,3,70*,-1,0
CC(C)n1c(=O)c2ccccc2n1S(C)(=O)=O,-2,-5,·,-5,-1,·
CCOC(=O)COn1c(-c2cccc(Cl)c2)nc2ccc([N+](=O)[O-])cc21,-9,-1,-9,38*,-1,4
Cc1cc(O)ccc1C1(c2ccc(O)cc2C)OC(=O)c2ccccc21,-2,-3,-10,-13,0,2
O=C(Nc1ccc(-c2nc3ccccc3o2)cc1)c1ccc(N2CCOCC2)c([N+](=O)[O-])c1,-5,-3,-12,31,0,4
O=C(OCC(=O)N1N=C(c2ccc(Cl)cc2)CC1c1ccco1)c1ccccc1O (stereo unspecified),-1,7,4,38*,-15,8
CCOc1ccc(C(CN2CCOCC2)C(C)=O)cc1OC (stereo unspecified),0,3,-1,7,0,-8
O=C(NC1(O)C(=O)c2ccccc2C1=O)c1ccccc1,28,12,34,20,5,13

# Compound activity deposited in PubChem by Sanford-Burnham Center for Chemical Genomics.
